# Source: PubChem BioAssay
# Compounds with a hit are over-represented: about 2.4% of the library has one in this group of screens.
# PREPL inh = human PREPL enzyme inhibition; recombinant PREPL, fluorescence polarization activity-based probe; inhibition, % at 5.96 µM; AID 2751; Q4J6C6; hit rate 0.68% among 320,000; in the data active = inhibition above about 43%
# HNF4A DNA FP = change in binding of human HNF4 alpha to DNA; P41235; HNF4a-FITC DNA binding, fluorescence polarization, 1 h; activity change, % at 10 µM; hit rate 0.3% among 360,000; AID 1224865; in the data active = activity change above about 30%, passing the limit was not always enough
# Neddylation inh = cullin neddylation inhibition | hit rate 0.58% among 360,000 | AID 651699 | TR-FRET cullin neddylation, biochemical | inhibition, % at 25 µM; in the data active = inhibition above about 36%
# CSN inh = blocks human CSN-mediated cullin deneddylation. Purified CSN, SCF-Nedd8-OG deneddylation, fluorescence polarization. inhibition, % at 12.5 µM. hit rate 0.38% among 360,000;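 active = pattern-corrected inhibition above about 35%, with an unprinted fluorescence ratio check between 0.5 and 1.5, limit read from the data, passing the limit was not always enough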
# Target sequence (Q92905 whole entry, looked up, one chain of several): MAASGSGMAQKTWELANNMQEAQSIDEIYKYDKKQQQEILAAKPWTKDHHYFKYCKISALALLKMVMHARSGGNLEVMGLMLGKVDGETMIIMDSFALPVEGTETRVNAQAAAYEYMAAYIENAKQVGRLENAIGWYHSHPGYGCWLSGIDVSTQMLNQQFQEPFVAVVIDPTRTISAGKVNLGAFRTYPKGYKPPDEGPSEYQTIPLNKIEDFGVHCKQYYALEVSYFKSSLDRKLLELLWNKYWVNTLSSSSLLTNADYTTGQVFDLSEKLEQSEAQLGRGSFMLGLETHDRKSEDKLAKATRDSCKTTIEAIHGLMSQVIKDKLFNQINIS
#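 Assay system: purified human Csn5 enzyme expressed in HEK293T cells; Input: 0.24 nM Csn5 enzyme, final concentration; Reagent: 10 nM SCFSkp2-Nedd8OG; Compound dosing: 12.5 µM single point; Times: reaction 90 min, room temperature; Technique: fluorescence polarization readout.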
# Rpn11 inh = Rpn11 (human) deubiquitinase inhibition. human 26S proteasome, Ub4-pepOG fluorescence polarization; 20S core pre-blocked with epoxomicin. inhibition, % at 20 µM. hit rate 0.59% among 360,000. AID 588493;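 active = inhibition at 20 µM, scaled to each plate's controls, above about 33%, limit read from the data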
# Target sequence (O00487 whole entry, looked up): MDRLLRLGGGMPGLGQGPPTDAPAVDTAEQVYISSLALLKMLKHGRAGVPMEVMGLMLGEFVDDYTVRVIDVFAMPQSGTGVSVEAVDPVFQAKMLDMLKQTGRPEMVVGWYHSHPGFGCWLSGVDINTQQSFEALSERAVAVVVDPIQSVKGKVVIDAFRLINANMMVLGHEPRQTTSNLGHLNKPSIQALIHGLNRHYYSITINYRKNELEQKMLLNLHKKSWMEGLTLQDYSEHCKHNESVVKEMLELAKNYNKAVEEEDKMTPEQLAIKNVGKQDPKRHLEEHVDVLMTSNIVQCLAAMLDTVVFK
# Tb MetRS inh = blocks T. brucei methionyl-tRNA synthetase activity; purified T. brucei MetRS, ATP depletion, Kinase-Glo luminescence; hit rate 0.4% among 360,000; inhibition, % at 11.9 µM; AID 624268;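 active = inhibition above a per-plate cutoff of the control wells' mean inhibition plus 3 SD, cut at about 5.5% in these data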
#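 Material – parasite MetRS enzyme · Medium – HEPES-MgCl2-KCl buffer plus DTT, spermine, BSA, pyrophosphatase · Reagent – ATP, methionine and E. coli bulk tRNA substrates · Times – 15 min enzyme-compound preincubation, 2 h reaction, 10 min detection, 25 °C · Measured by – luminescence of leftover ATP · Evaluation – percent inhibition relative to median high and low control wells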
# A number is an active result; – = inactive; · = not tested or not shown.
SMILES,PREPL inh,HNF4A DNA FP,Neddylation inh,CSN inh,Rpn11 inh,Tb MetRS inh
CC(C)C[C@H]1CNC(=O)C(=O)N1C[C@H]1CCCN1C[C@H](CC(C)C)N1C[C@H](CC(C)C)N(CCc2ccccc2)C(=O)C1=O,·,–,–,–,·,–
C=CCn1c(SCC(=O)Nc2cc(C)on2)nc2ccccc21,·,–,–,–,–,–
Cc1cc(OCC(=O)NNC(=O)c2cccnc2)cc(C)c1Cl,·,–,–,–,–,–
CCOc1ccc(Cl)cc1-c1cc(C(=O)NCc2ccccc2OC)[nH]n1,·,–,–,–,–,–
COc1ccc(NC(=O)CSc2nc(N)cc(N)n2)cc1S(=O)(=O)N1CCCCC1,–,–,–,–,–,–
COc1cc2nc(N3CCNCC3)nc(N)c2cc1OC,–,–,·,116,–,–
CCOc1ccc(S(=O)(=O)N(CC)CC(=O)NC2CCS(=O)(=O)C2)cc1 (centres undefined),–,–,–,–,–,–
Cn1cncc1C#Cc1ccc2cc(CCCO)oc(=O)c2c1,–,–,44.8,–,–,–
CN(c1ccccc1)S(=O)(=O)c1cccc(NC(=O)C2CCCO2)c1 (centres undefined),–,–,–,–,–,–
C[C@@H]1O[C@@H](OC[C@H]2O[C@@H](Oc3cc(O)c4c(=O)cc(-c5ccc(O)c(O)c5)oc4c3)[C@H](O)[C@@H](O)[C@@H]2O)[C@H](O)[C@H](O)[C@H]1O,–,–,–,–,–,–
Cc1nc2c(c3c1[nH]c1ccccc13)C(=O)CC(C)(C)C2,–,–,46,–,–,–
CC(C)(C)NC(=O)Cn1c(SCC(N)=O)nc2ccccc21,–,–,–,–,–,–
CCNc1ccc(Br)cc(C(=O)/C=C/c2c(Cl)cccc2Cl)c1=O,–,–,–,37,54,–
CCCS(=O)(=O)NC(=O)C1(C)CCN(C(=O)/C=C/c2ccccc2)C1 (centres undefined),·,–,–,–,–,–
O=C(CSc1nc(-c2ccc(F)cc2)nc2c1Cc1ccccc1O2)Nc1ccc(C(=O)O)cc1,·,–,–,–,163,–
c1csc(CNc2ncnc3ccc(-c4ccc5c(c4)OCCO5)cc23)c1,–,–,36,–,–,–
Cc1ccc(Cn2c(=N)n(CC(=O)c3ccc([N+](=O)[O-])cc3)c3ccccc32)cc1,–,64,–,42,·,–
CCOc1cc(NC(=O)C2CC2)c(OCC)cc1NC(=O)c1ccccc1OCC,–,–,50,–,–,–
COc1ccc(/C=N/Nc2ccc([N+](=O)[O-])cc2)cc1O,–,43.5,–,–,·,–
CCc1cc(C(=O)OC)c(NC(=O)CC2Nc3cc(C)c(C)cc3NC2=O)s1 (centres undefined),–,61,–,–,·,–
COc1cc(CNCc2ccccn2)ccc1OCc1ccc(Cl)c(Cl)c1,49,–,–,–,–,–
COCc1cccc(C2=CC(=O)C[C@H](c3ccc(F)cc3)C2)c1,–,–,–,–,–,–
Oc1c(C(c2ccccc2)N2CCOCC2)ccc2ccccc12 (centres undefined),·,–,41.5,–,–,–
S=C(NCCCN1CCOCC1)N1CCN(c2nc(-c3ccccc3)cs2)CC1,–,–,–,–,–,–
COc1cc2cc(Oc3ccc4ccc(=O)oc4c3)c(=O)oc2cc1O[C@@H]1O[C@H](CO)[C@@H](O)[C@H](O)[C@H]1O,–,–,–,38,–,–
SMILES,PREPL inh,HNF4A DNA FP,Neddylation inh,CSN inh,Rpn11 inh,Tb MetRS inh
NC(=O)CC(NC(=O)c1cccc(Br)c1)c1ccc(NC2CCCCCCC2)c([N+](=O)[O-])c1 (centres undefined),–,–,–,–,–,–
N#Cc1c(-c2cccc(Br)c2)cc(-c2ccco2)[nH]c1=O,–,–,·,36,–,–
CCCN(CC(=O)Nc1ccccc1C)C(=O)c1ccc(C(=O)c2ccccc2)cc1,–,–,–,–,–,–
CC(=O)Nc1ccc(NC(=O)C(C)c2cccc(C(=O)c3ccccc3)c2)cc1 (centres undefined),–,–,–,–,–,–
Cc1ccc(C)n1/N=C1/NC(=O)CS1,–,–,–,46.1,–,–
c1ccc(-c2nnc(-c3ccco3)o2)cc1,–,–,42,–,–,–
C/C(CCc1oc2c(Br)cc(Br)cc2c1-c1ccc(C)o1)=N\O,–,–,–,–,–,15
CCN1CCN(Cc2c(O)ccc3c2O/C(=C\C=C\c2ccccc2OC)C3=O)CC1,–,47,·,–,·,–
O=C(NCc1ccc(F)cc1)C1CCCN1S(=O)(=O)c1ccccc1C(F)(F)F (centres undefined),–,–,–,–,–,–
CC(=O)c1ccc(-c2ccc(C(=O)NC3CC(C)(C)NC(C)(C)C3)o2)cc1,–,–,66,–,–,–
COC(=O)c1c(NC(=O)CC2Nc3cc(C)c(C)cc3NC2=O)sc(C)c1C (centres undefined),–,–,–,–,50,–
CN(C)c1oc(-c2ccccc2[N+](=O)[O-])nc1C#N,–,–,–,–,–,–
CN(C)c1ccc(-c2nc3ccccc3c(=O)[nH]2)cc1,–,–,42,–,–,–
COC(=O)C1=CN(Cc2ccc(OC)cc2)C=C(C(=O)OC)C1c1cccs1,–,–,·,–,–,–
CN(CC(=O)Nc1cccc(F)c1)C(=O)c1cc(-c2ccco2)nc2ccccc12,–,–,42.3,54.5,–,–
O=C1c2ccccc2NC(c2cccc(Cl)c2)N1N=C1CCCCCC1 (centres undefined),–,–,·,57,–,–
Cc1cccc(NC(=O)COC(=O)c2cccc3c2C(=O)c2ccccc2C3=O)c1C,59,–,–,–,–,–
O=C(N/N=C/c1ccc(O)c(O)c1O)/C(=C/c1ccc([N+](=O)[O-])cc1)NC(=O)c1ccccc1,–,–,–,–,–,12
O=C(c1c[nH]c2ccccc12)N1CCN(Cc2ccccc2)CC1,–,–,–,–,–,–
O=C(CCn1c(=O)c2cccn2c2cccnc21)NCCCN1CCN(c2ccc(F)cc2)CC1,·,–,–,–,–,–
CCC(C(=O)NC(CC(=O)O)c1ccc(Cl)cc1)c1ccccc1 (centres undefined),–,–,–,–,–,–
CN(CC(=O)Nc1ccc(F)c(F)c1F)C(=O)C1=NN(c2ccccc2)C(=O)CC1,–,–,–,–,–,–
O=c1[nH]c2cc(Cl)c(Br)cc2o1,·,–,–,–,–,–
NC(=O)C(CC(=O)O)NC(=O)[C@@H]1CCCNc2c(I)cc([N+](=O)[O-])cc2C(=O)N[C@@H](CO)C(=O)N[C@@H](Cc2ccc(O)cc2)C(=O)N1 (some centres undefined),–,–,–,–,–,41
S=c1[nH]ncn1/N=C/c1ccccc1,–,44.0,–,–,–,–
SMILES,PREPL inh,HNF4A DNA FP,Neddylation inh,CSN inh,Rpn11 inh,Tb MetRS inh
CN(C(=S)NC(=O)c1ccccc1)C1CCCCC1,–,–,–,46,–,–
CN1CCC(=NNC(=O)C(=O)Nc2ccc(F)cc2)CC1,–,–,–,–,–,–
O=C(c1coc(=O)c(Br)c1)N1CCCc2ccccc21,–,–,38,–,–,–
CSc1ccc(CN2CCC(C)(Oc3cccc(Cl)c3)C2)cc1 (centres undefined),·,–,–,–,–,–
CC(C)(C)NC(=O)Cn1c(SCC(=O)N2CCCCCC2)nc2ccccc21,–,32,–,–,–,–
CCNC(=O)Nc1cc(S(=O)(=O)N2CCOCC2)ccc1N1CCCCC1,·,–,–,–,–,–
